{
  "source": "paper PMC5839514",
  "about": "(MedChemComm, 2017)",
  "key": {"fibroblast HEL 299 cells": {"test_system": "fibroblast HEL 299 cells", "experiment": "Cell proliferation assay, normal fibroblast HEL 299 cells", "assay_type": "cell-based", "outline": "(§1)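 Cells were obtained from a university collaborator and grown in RPMI or DMEM with 5% or 10% fetal bovine serum plus 1% penicillin/streptomycin. The medium for each line is not specified. Cells were seeded at 3 × 10^4 per well and treated with test compound or DMSO. After 4 days, cell number and viability were counted on an automated cell viability analyzer.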"}, "[1]": {"test_system": "LS174T colon cancer cells", "experiment": "Cell proliferation assay, LS174T colon cancer cells", "assay_type": "cell-based", "conditions": "Table 3", "outline": "(§2)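 Cells were kept in RPMI or DMEM with 5% or 10% fetal bovine serum and 1% penicillin/streptomycin. They were plated at 3 × 10^4 cells per well in 12-well plates and treated with DMSO or test compound. After 4 days, cell number and viability were counted on a Vi-Cell viability analyzer. Inhibition is relative to DMSO.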"}, "lung epithelial BEAS-2B": {"test_system": "lung epithelial BEAS-2B", "experiment": "Cell proliferation assay, normal lung epithelial BEAS-2B cells", "assay_type": "cell-based", "outline": "as §1"}, "HT-29": {"test_system": "HT-29", "experiment": "Cell proliferation assay, HT-29 colon cancer cells", "assay_type": "cell-based", "outline": "as §2"}, "cyclin D1": {"test_system": "cyclin D1", "experiment": "Western blot of cyclin D1 in LS174T cells", "assay_type": "cell-based", "conditions": "300 nM", "outline": "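LS174T colon cancer cells were exposed to test compound at 300 nM. Lysates were immunoblotted with antibodies against cyclin D1, p21Wif1/Cip1 and β-tubulin.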"}, "[2]": {"test_system": "cyclin-dependent kinase inhibitor p21^Wif1/Cip1", "experiment": "Western blot of p21^Wif1/Cip1 in LS174T cells", "assay_type": "cell-based", "conditions": "300 nM"}, "Water solubility": {"experiment": "Water solubility", "assay_type": "physicochemical", "conditions": "for Water solubility of hydrochloride salt: hydrochloride salts"}, "[3]": {"test_system": "LS174T colon cancer cells", "conditions": "cited from earlier work; for Inhibition of proliferation (%) of LS174T cells: Table 1"}},
  "note": "Read-outs that look alike come from different tables or passages of the source.",
  "data": [
    {"smiles": "N.N.[Cl][Pt][Cl]", "note": "[Cisplatin]", "values": [
      {"measurement": "Percentage inhibition of the proliferation of normal cells", "setting": "fibroblast HEL 299 cells; 1 μM", "value": "37.5±4.1", "unit": "%"},
      {"measurement": "Percentage inhibition of the proliferation of normal cells", "setting": "fibroblast HEL 299 cells; 10 μM", "value": "57.8±0.3", "unit": "%"},
      {"measurement": "Percentage inhibition of the proliferation of colon cancer cells", "setting": "[1]; 1 μM", "value": "24.2±5.6", "unit": "%"},
      {"measurement": "Percentage inhibition of the proliferation of colon cancer cells", "setting": "[1]; 10 μM", "value": "82.1±1.4", "unit": "%"},
      {"measurement": "Percentage inhibition of the proliferation of normal cells", "setting": "lung epithelial BEAS-2B; 1 μM", "value": "39.2±14.9", "unit": "%"},
      {"measurement": "Percentage inhibition of the proliferation of normal cells", "setting": "lung epithelial BEAS-2B; 10 μM", "value": "82.4±0.2", "unit": "%"},
      {"measurement": "Percentage inhibition of the proliferation of colon cancer cells", "setting": "HT-29; 1 μM", "value": "4.4±5.9", "unit": "%"},
      {"measurement": "Percentage inhibition of the proliferation of colon cancer cells", "setting": "HT-29; 10 μM", "value": "72.7±3.5", "unit": "%"}
    ]},
    {"smiles": "CNc1ncc(C#Cc2c(F)cccc2F)c2ccccc12", "note": "[Compound 5nn, 4-((2,6-Difluorophenyl)ethynyl)-N-methylisoquinolin-1-amine]", "values": [
      {"measurement": "Effect on cyclin D1 (western blot)", "setting": "cyclin D1", "value": "inhibited cyclin D1"},
      {"measurement": "Effect on p21^Wif1/Cip1 (western blot)", "setting": "[2]", "value": "induced cyclin-dependent kinase inhibitor p21^Wif1/Cip1"}
    ]},
    {"smiles": "CN1CCN(c2ncc(C#Cc3c(F)cccc3F)c3ccccc23)CC1.Cl", "note": "[Compound 5oo, 4-((2,6-Difluorophenyl)ethynyl)-1-(4-methylpiperazin-1-yl)isoquinoline]", "values": [
      {"measurement": "Water solubility of hydrochloride salt", "setting": "Water solubility", "value": "completely water-soluble"}
    ]},
    {"smiles": "CN(C)c1ncc(C#Cc2c(F)cccc2F)c2ccccc12", "note": "[Compound 5mm, 4-((2,6-Difluorophenyl)ethynyl)-N,N-dimethylisoquinolin-1-amine]", "values": [
      {"measurement": "Effect on cyclin D1 (western blot)", "setting": "cyclin D1", "value": "inhibited cyclin D1"},
      {"measurement": "Effect on p21^Wif1/Cip1 (western blot)", "setting": "[2]", "value": "induced cyclin-dependent kinase inhibitor p21^Wif1/Cip1"}
    ]},
    {"smiles": "CN(C)c1ccc(C#Cc2c(F)cccc2F)cc1", "note": "[Compound 2, 4-((2,6-difluorophenyl)ethynyl)-N,N-dimethylaniline]", "values": [
      {"measurement": "Inhibition of cell proliferation (%) of colon cancer LS174T cells", "setting": "[3]; 30 nM, Table 2", "value": "57±1.2", "unit": "%"},
      {"measurement": "Inhibition of proliferation (%) of LS174T cells", "setting": "[3]; 100 nM", "value": "85.2±0.5", "unit": "%"},
      {"measurement": "Inhibition of proliferation (%) of LS174T cells", "setting": "[3]; 1 μM", "value": "99.5±0.1", "unit": "%"},
      {"measurement": "Effect on cyclin D1 (western blot)", "setting": "cyclin D1", "value": "inhibited cyclin D1"},
      {"measurement": "Water solubility", "setting": "Water solubility; parent compound", "value": "sparingly water-soluble"},
      {"measurement": "Effect on p21^Wif1/Cip1 (western blot)", "setting": "[2]", "value": "induced cyclin-dependent kinase inhibitor p21^Wif1/Cip1"}
    ]},
    {"smiles": "CN(C)c1ncc(C#Cc2c(F)cccc2F)c2ncccc12", "note": "[Compound 5pp, 8-((2,6-Difluorophenyl)ethynyl)-N,N-dimethyl-1,6-naphthyridin-5-amine]", "values": [
      {"measurement": "Water solubility of hydrochloride salt", "setting": "Water solubility", "value": "completely water-soluble"}
    ]}
  ]
}
